Assay results reported in ChEMBL document CHEMBL5705892, “MK-2206, an allosteric Akt inhibitor, enhances antitumor efficacy by standard chemotherapeutic agents or molecular targeted drugs in vitro and in vivo” (Mol Cancer Ther, 2010).
Activity calls are given as the source filed them. The calls are words filed in the database; no cut-off is given here.

How the values were obtained:
[1] = system: HCC1954; test: Synergistic antiproliferative activity against lapatinib pretreated human HCC1954 cells assessed as combination index at ED50 measured after 72 hrs by celltiter-glo assay; type: functional
[2] = system: NCI-H460; test: Synergistic antiproliferative activity against human NCI-H460 cells assessed as combination index at ED75 measured after 72 hrs in presence of gemcitabine by celltiter-glo assay; type: functional
[3] = system: HCC1954; test: Synergistic antiproliferative activity against human HCC1954 cells assessed as combination index at ED75 treated 24 hrs prior to lapatinib and measured after 72 hrs by celltiter-glo assay; type: functional; settings: time 96 hrs
[4] = system: HCC827; test: Synergistic antiproliferative activity against human HCC827 cells assessed as combination index at ED50 measured after 72 hrs in presence of erlotinib by celltiter-glo assay; type: functional
Method in brief: (§1)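 Cells grown in RPMI 1640 with 10% heat-inactivated FBS at 37°C, 5% CO₂. Seeded at 2 to 3 × 10³ per well; drugs added 24 h later. […] Viability read as cellular ATP by CellTiter-Glo. CI calculated by Chou–Talalay from median-effect plots at ED50, ED75 and ED90.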

[5] = system: NCI-H460; test: Synergistic antiproliferative activity against human NCI-H460 cells assessed as combination index at ED90 measured after 72 hrs in presence of erlotinib by celltiter-glo assay; type: functional
[6] = system: BT-474; test: Synergistic antiproliferative activity against human BT-474 cells assessed as combination index at ED90 preincubated for 24 hrs followed by compound washout and subsequent docetaxel addition and measured after 72 hrs by celltiter-glo assay; type: functional
Method in brief: (§2)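 Sequential schedule. Cells were seeded at 2 to 3 × 10³ per well in RPMI 1640 with 10% FBS and dosed 24 h after plating. They were exposed to the Akt inhibitor for 24 h, washed free of it, then given docetaxel for a further 72 h. Fixed concentration ratios spanned each agent's IC₅₀. ATP was read by CellTiter-Glo, and Chou–Talalay CI was calculated at ED50, ED75 and ED90.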

[7] = molecular target: RAC-alpha serine/threonine-protein kinase (Homo sapiens) (UniProt P31749); test: Inhibition of AKT phosphorylation at S473 residue in human NCI-H661 cells at 3 umol/L measured after 4 to 24 hrs in presence of carboplatin by MSD assay; settings: time 4-24 hrs
Sequence of RAC-alpha serine/threonine-protein kinase (Homo sapiens) (P31749 whole entry): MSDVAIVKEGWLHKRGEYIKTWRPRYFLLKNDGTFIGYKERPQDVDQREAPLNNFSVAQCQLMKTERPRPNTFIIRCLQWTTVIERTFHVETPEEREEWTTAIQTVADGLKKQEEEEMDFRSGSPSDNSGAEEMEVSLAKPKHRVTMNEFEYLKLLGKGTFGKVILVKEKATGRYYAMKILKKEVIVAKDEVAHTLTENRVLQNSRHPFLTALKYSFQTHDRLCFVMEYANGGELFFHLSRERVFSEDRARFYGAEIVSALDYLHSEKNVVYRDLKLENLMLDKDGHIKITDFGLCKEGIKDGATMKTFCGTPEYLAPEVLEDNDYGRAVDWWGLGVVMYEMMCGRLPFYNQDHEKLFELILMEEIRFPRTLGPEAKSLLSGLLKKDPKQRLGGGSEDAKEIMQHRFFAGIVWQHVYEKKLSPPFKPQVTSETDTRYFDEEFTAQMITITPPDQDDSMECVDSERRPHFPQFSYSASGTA

[8] = system: NCI-H23; test: Antiproliferative activity against human NCI-H23 cells assessed as reduction in cell proliferation measured after 72 hrs by celltiter-glo assay; type: functional, cell-based; settings: NCI-H23, 72 h
Method in brief: (§3)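 Cells in RPMI 1640 with 10% heat-inactivated FBS at 37°C and 5% CO₂ were seeded at 2 to 3 × 10³ per well. […] Growth was read as cellular ATP by CellTiter-Glo.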

[9] = system: MDA-MB-231; test: Synergistic antiproliferative activity against human MDA-MB-231 cells assessed as combination index at ED75 measured after 72 hrs in presence of docetaxel by celltiter-glo assay; type: functional; method in brief: as §1
[10] = system: NCI-H661; test: Synergistic antiproliferative activity against human NCI-H661 cells assessed as combination index at ED25 to ED90 measured after 72 hrs in presence of carboplatin by celltiter-glo assay; type: functional
[11] = system: NCI-H460; test: Antitumor activity against human NCI-H460 cells xenografted in CD1 nude mouse assessed as reduction in tumor volume at 120 mg/kg, po administered 3 times per week for 2 weeks by caliper method; type: functional, organism-based
Method in brief: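 NCI-H460 cells were injected s.c. in Matrigel/PBS into CD1-nude mice (female in the carboplatin study). Mice were randomized at 0.2 cm³, n = 5. Carboplatin was given at 50 mg/kg or gemcitabine at 100 mg/kg, i.v. in saline, on days 0 and 7. MK-2206 (30% Captisol) was given at 120 mg/kg po on days 0, 2, 4, 7, 9, 11. Tumors measured by caliper twice weekly.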

[12] = system: BT-474; test: Synergistic antiproliferative activity against human BT-474 cells assessed as combination index at ED75 preincubated for 24 hrs followed by compound washout and subsequent docetaxel addition and measured after 72 hrs by celltiter-glo assay; type: functional; method in brief: as §2
[13] = Toxicity in human NCI-H460 cells xenografted CD1 nude mouse assessed as body weight loss at 120 mg/kg, po administered 3 times per week for 2 weeks in presence of gemcitabine measured during compound dosing relative to control; type: organism-based; settings: in vivo, 336 h
Method in brief: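 CD1-nude mice with s.c. NCI-H460 xenografts, randomized at mean 0.2 cm³, n=5/group, dosing from day 8 post-implant. Body weight compared with vehicle-only controls.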

[14] = system: NCI-H292; test: Synergistic antiproliferative activity against human NCI-H292 cells assessed as combination index at ED90 measured after 72 hrs in presence of erlotinib by celltiter-glo assay; type: functional
[15] = Toxicity in human HCC70 cells xenografted CB17/icr SCID mouse at 120 mg/kg, po administered 3 times per week for 3 weeks starting 2 hrs post-lapatinib treatment and measured during compound dosing; type: organism-based; settings: in vivo, 504 h
Method in brief: (§4)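 HCC70 cells in 50% Matrigel/PBS injected s.c. into flank of female C.B-17/ICR-scid mice; dosing began after 3 wk, groups randomized at mean tumour 0.2 cm³ (n = 5). Lapatinib 100 mg/kg p.o. in distilled water, 5 d/wk for 3 wk; MK-2206 in 30% Captisol p.o. 3×/wk for 3 wk, given 2 h after lapatinib. Body weight and physical signs monitored throughout.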

[16] = system: NCI-H292; test: Synergistic antiproliferative activity against human NCI-H292 cells assessed as combination index at ED50 measured after 72 hrs in presence of erlotinib by celltiter-glo assay; type: functional
[17] = system: BT-474; test: Synergistic antiproliferative activity against docetaxel pretreated human BT-474 cells assessed as combination index at ED90 measured after 72 hrs by celltiter-glo assay; type: functional
[18] = system: HCC827; test: Antiproliferative activity against human HCC827 cells assessed as reduction in cell proliferation measured after 72 hrs by celltiter-glo assay; type: functional, cell-based; settings: HCC827, 72 h; method in brief: as §3
[19] = Effect on total S6 protein expression in human HCC70 cells at 1 umol/L measured after 3 to 24 hrs in presence of lapatinib by Western blot analysis; type: toxicity, cell-based; settings: hcc70, 1 µM, time 3-24 hrs, dose 1 µmol/L
Method in brief: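 HCC70 cells at ~70% confluence were exposed to 1 µmol/L MK-2206, 10 µmol/L lapatinib, or both for 0, 3, 6, 12 or 24 h. Cells were lysed in Tris-HCl pH 7.5/NaCl/1% Triton X-100 with protease and phosphatase inhibitors. Lysates were run on SDS-PAGE and immunoblotted.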

[20] = system: A2780; test: Synergistic antiproliferative activity against human A2780 cells assessed as combination index at ED90 measured after 72 hrs in presence of doxorubicin by celltiter-glo assay; type: functional
Method in brief: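 Cells were seeded at 2–3 × 10³ per well in RPMI 1640 with 10% FBS. At 24 h, MK-2206 and the partner drug were added simultaneously at constant concentration ratios spanning each agent's IC₅₀, for 72 h. Growth was read as cellular ATP by CellTiter-Glo. CI was taken from median-effect plots of each agent alone and in combination (Chou–Talalay), at ED₅₀, ED₇₅ and ED₉₀.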

[21] = Toxicity in human HCC70 cells xenografted CB17/icr SCID mouse assessed as body weight loss at 120 mg/kg, po administered 3 times per week for 3 weeks starting 2 hrs post-lapatinib treatment and measured during compound dosing; type: organism-based; settings: in vivo, 504 h; method in brief: as §4

In the case of `Cl.NC1(c2ccc(-c3nc4ccn5c(=O)[nH]nc5c4cc3-c3ccccc3)cc2)CCC1`, the CI50 [1] is reported as 0.18, the CI75 [2] is reported as 0.39 and the CI75 [3] is reported as 0.18. The CI50 [4] was 0.39, the CI90 [5] was 0.17 and the CI90 [6] was 1.6. The inhibition [7] was “Active”, the IC50 [8] was 14.1 µM and the CI75 [9] was 0.7. The CI [10] was 0.37, the Activity [11] was “Active” and the CI75 [12] was 1.5. The Activity [13] was 7%, the CI90 [14] was 0.28 and the Activity [15] was “Non-Toxic”. The CI50 [16] was 0.44, the CI90 [17] was 0.3 and the IC50 [18] was 4.3 µM. For the same molecule, the Activity [19] was “Toxic”, the CI90 [20] was 0.27 and the Activity [21] was “Non-Toxic”.
